Test results taken from ChEMBL document CHEMBL1144948, “Design and synthesis of 1,5-diarylbenzimidazoles as inhibitors of the VEGF-receptor KDR” (Bioorg Med Chem Lett, 2003).
In brackets after ≈: the same amount, converted by molar mass.

Tests used:
[1] = tested on: HUVEC; test: Inhibition of HUVEC cell proliferation; conditions: Homo sapiens
[2] = Solubility at pH 7.4; assay type: physicochemical; conditions: buffer
In short: (§1)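 Saturated compound solution in pH-adjusted buffer is filtered. Concentration comes from the HPLC peak area compared against standard methanolic solutions.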

[3] = species: Homo sapiens; test: Compound tested for ability to bind to human plasma protein; assay type: cell-free
In short: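 Human plasma binding: buffer solutions of test compound equilibrated with human plasma, free and bound drug separated by ultrafiltration, free compound concentration measured by HPLC; reported as percent bound.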

[4] = Volume distribution of compound was determined as average of four rats at each dose of 5 mg/kg intravenous and 20 mg/kg peroral administration; assay type: ADME, organism-based; conditions: rat, in vivo, read-out: Vdss
In short: (§2)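 Rats, four per route and values averaged; 5 mpk iv given as a solution in DMSO, 20 mpk po as a suspension in 0.5% methocel.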

[5] = CL (clearance) of compound was determined as average of four rats at each dose of 5 mg/kg intravenous and 20 mg/kg peroral administration; assay type: ADME, organism-based; conditions: rat, in vivo; in short: as §2
[6] = Oral bioavailability (F%) of compound was determined as average of four rats at each dose of 5 mg/kg intravenous and 20 mg/kg peroral administration; assay type: ADME, organism-based; conditions: rat, in vivo; in short: as §2
[7] = Volume distribution (Vdss) of compound was determined after intravenous administration in average of two dogs at a dose of 1 mg/kg; assay type: ADME, organism-based, Canis lupus familiaris; parameters: dose 1 mg/kg, route intravenous; conditions: dog, in vivo, read-out: Vdss
In short: (§3)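 Dogs (n=2, averaged) received 1 mpk iv as a solution in DMSO.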

[8] = Half life period (t1/2) of compound was determined after intravenous administration in average of two dogs at a dose of 1 mg/kg; assay type: ADME, organism-based, Canis lupus familiaris; parameters: dose 1 mg/kg, route intravenous; conditions: dog, in vivo; in short: as §3
[9] = CL (clearance) of compound was determined after intravenous administration in average of two dogs at a dose of 1 mg/kg; assay type: ADME, organism-based, Canis lupus familiaris; parameters: dose 1 mg/kg, route intravenous; conditions: dog, in vivo; in short: as §3
[10] = Half life period as average of four rats at each dose of 5 mg/kg intravenous and 20 mg/kg peroral administration; assay type: ADME, organism-based; conditions: rat, in vivo; in short: as §2
[11] = Partition coefficient (logP); assay type: physicochemical; conditions: octanol/water
In short: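 Shake-flask partition: a methanolic sample aliquot added to equal volumes of 1-octanol and pH 7.4 buffer, equilibrated 8 h, then compound concentration measured in each phase.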

[12] = Solubility atpH 5.2; assay type: physicochemical; conditions: pH 5.2; in short: as §1
[13] = Solubility at pH 5.2; assay type: physicochemical; conditions: buffer; in short: as §1
[14] = Volume distribution of compound was determined as average of four rats at each dose of 5 mg/kg intravenous and 16 mg/kg peroral administration; assay type: ADME, organism-based; conditions: rat, in vivo, read-out: Vdss
In short: (§4)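 Rats (n=4 per route, averaged) dosed 5 mpk iv as a DMSO solution and 16 mpk po as a suspension in 0.5% methocel.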

[15] = CL (clearance) of compound was determined as average of four rats at each dose of 5 mg/kg intravenous and 16 mg/kg peroral administration; assay type: ADME, organism-based; conditions: rat, in vivo; in short: as §4
[16] = Oral bioavailability (F%) of compound was determined as average of four rats at each dose of 5 mg/kg intravenous and 16 mg/kg peroral administration; assay type: ADME, organism-based; conditions: rat, in vivo; in short: as §4
[17] = Half life period as average of four rats at each dose of 5 mg/kg intravenous and 16 mg/kg peroral administration; assay type: ADME, organism-based; conditions: rat, in vivo; in short: as §4

| solubility [2] | Binding [3] | logP [11] | SMILES | IC50 [1] | also measured |
| --- | --- | --- | --- | --- | --- |
|  |  |  | O=c1ccc(-c2ccc3c(c2)ncn3-c2ccccc2)cn1CCCN1CCCCC1 | 152 nM |  |
|  |  |  | c1ccc(-n2cnc3cc(-c4ccc(NCCN5CCOCC5)nc4)ccc32)cc1 | 213 nM |  |
| > 1000 µg/mL | 85% |  | O=c1ccc(-c2ccc3c(c2)ncn3-c2ccccc2)cn1CCN1CCCCC1 |  |  |
|  |  |  | COc1ccc(-c2ccc3c(c2)ncn3-c2ccccc2)cc1 | > 1000 nM |  |
|  |  |  | c1ccc(-n2cnc3cc(-c4ccc(OCCN5CCCCC5)nc4)ccc32)cc1 | 122 nM |  |
| 8400 µg/mL (≈ 20.4 mM) | 80.7% | 2.25 | O=c1cc(-c2ccc3c(c2)ncn3-c2ccccc2)ccn1CCCN1CCCCC1 | 37 nM | Vd [4]: 3.9 L/kg; clearance [5]: 17.3 mL/min/kg; bioavailability [6]: 73%; Vd [7]: 7.9 L/kg; half-life [8]: 10.4 h; clearance [9]: 8.9 mL/min/kg; half-life [10]: 2.9 h; solubility [12]: 33900 µg/mL (≈ 82.2 mM) |
| 21 µg/mL (≈ 0.0527 mM) | 97.4% | 3.55 | c1ccc(-n2cnc3cc(-c4ccc(OCCN5CCCCC5)cc4)cnc32)cc1 | 48 nM | solubility [13]: 6460 µg/mL (≈ 16.2 mM) |
| < 0.01 µg/mL | 99.4% | 4.29 | c1ccc(-n2cnc3cc(-c4ccc(OCCN5CCCCC5)cc4)ccc32)cc1 | 87 nM | Vd [14]: 1.9 L/kg; clearance [15]: 14.4 mL/min/kg; bioavailability [16]: 76%; Vd [7]: 3.1 L/kg; half-life [8]: 5.2 h; clearance [9]: 4.6 mL/min/kg; half-life [17]: 6.1 h; solubility [13]: 120 µg/mL (≈ 0.302 mM) |
|  |  |  | O=c1nc(-c2ccc3c(c2)ncn3-c2ccccc2)ccn1CCCN1CCCCC1 | 164 nM |  |
